One data set relates to HUVEC. The data set is described as follows: Antiproliferative activity against VEGF-stimulated HUVEC after 48 hrs by sulforhodamine B assay. The following applies: Homo sapiens. For orientation: The SRB assay estimates cell density from bound dye.
Data set [1] is described as follows: Dissociation constant, pKa of the compound. The format is physicochemical.
Data set [2] in a line: Lipophilicity, log P of the compound. The format is physicochemical. The following applies: octanol/water.
Data set [3] has as its target Vascular endothelial growth factor receptor 3 (Homo sapiens, UniProt P35916). The data set is described as follows: Inhibition of VEGFR3.
Data set [4] addresses Vascular endothelial growth factor receptor 1 (Homo sapiens, UniProt P17948). Nature of the data set: Inhibition of VEGFR1.
The subject of data set [5] is HepG2. The data set is described as follows: Antitumor activity against human HepG2 cells xenografted in BALB/c nude mouse assessed as tumor growth inhibition administered as po qd at 3 doses for 15 days. Format: functional, organism-based. Summed up:
(§1)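 HepG2 hepatocarcinoma cells (1 × 10⁷) implanted sc in the flank of BALB/c-nu mice. Once-daily oral dosing of compound or vehicle began five days after implantation and ran 15 days at 20, 50 or 100 mg/kg. Tumor growth followed; %TGI; mean and SE, n = 8.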
Background: Xenograft models place foreign cells or tissue in a host animal.

The nature of data set [6]: Inhibition of AKT.
The test system of data set [7] is Mus musculus. Nature of the data set: Toxicity in nude BALB/c mouse xenografted with human HepG2 cells assessed as weight loss at 100 mg/kg, po qd at 3 doses for 15 days. On the set-up: dose 100 mg/kg, route oral. Format: organism-based. The following applies: in vivo, 360 h. Summed up:
(§2)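 BALB/c-nu mice bearing sc flank HepG2 xenografts received oral compound once daily for 15 days, top dose 100 mg/kg, starting five days after implantation. Animals were watched for clinically observable toxicity signs and for body weight loss; n = 8.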

Data set [8] deals with HepG2. The data set is described as follows: Antitumor activity against human HepG2 cells xenografted in BALB/c nude mouse assessed as tumor growth inhibition at 100 mg/kg, po qd at 3 doses for 15 days. The following applies: HepG2, 360 h, read-out: TGI. The format is functional. Summed up:
as §1

In data set [9] the target is Platelet-derived growth factor receptor alpha (Homo sapiens, UniProt P16234). Nature of the data set: Inhibition of PDGFRalpha.
Sequence of Platelet-derived growth factor receptor alpha (P16234 whole entry, the tested form may be a part): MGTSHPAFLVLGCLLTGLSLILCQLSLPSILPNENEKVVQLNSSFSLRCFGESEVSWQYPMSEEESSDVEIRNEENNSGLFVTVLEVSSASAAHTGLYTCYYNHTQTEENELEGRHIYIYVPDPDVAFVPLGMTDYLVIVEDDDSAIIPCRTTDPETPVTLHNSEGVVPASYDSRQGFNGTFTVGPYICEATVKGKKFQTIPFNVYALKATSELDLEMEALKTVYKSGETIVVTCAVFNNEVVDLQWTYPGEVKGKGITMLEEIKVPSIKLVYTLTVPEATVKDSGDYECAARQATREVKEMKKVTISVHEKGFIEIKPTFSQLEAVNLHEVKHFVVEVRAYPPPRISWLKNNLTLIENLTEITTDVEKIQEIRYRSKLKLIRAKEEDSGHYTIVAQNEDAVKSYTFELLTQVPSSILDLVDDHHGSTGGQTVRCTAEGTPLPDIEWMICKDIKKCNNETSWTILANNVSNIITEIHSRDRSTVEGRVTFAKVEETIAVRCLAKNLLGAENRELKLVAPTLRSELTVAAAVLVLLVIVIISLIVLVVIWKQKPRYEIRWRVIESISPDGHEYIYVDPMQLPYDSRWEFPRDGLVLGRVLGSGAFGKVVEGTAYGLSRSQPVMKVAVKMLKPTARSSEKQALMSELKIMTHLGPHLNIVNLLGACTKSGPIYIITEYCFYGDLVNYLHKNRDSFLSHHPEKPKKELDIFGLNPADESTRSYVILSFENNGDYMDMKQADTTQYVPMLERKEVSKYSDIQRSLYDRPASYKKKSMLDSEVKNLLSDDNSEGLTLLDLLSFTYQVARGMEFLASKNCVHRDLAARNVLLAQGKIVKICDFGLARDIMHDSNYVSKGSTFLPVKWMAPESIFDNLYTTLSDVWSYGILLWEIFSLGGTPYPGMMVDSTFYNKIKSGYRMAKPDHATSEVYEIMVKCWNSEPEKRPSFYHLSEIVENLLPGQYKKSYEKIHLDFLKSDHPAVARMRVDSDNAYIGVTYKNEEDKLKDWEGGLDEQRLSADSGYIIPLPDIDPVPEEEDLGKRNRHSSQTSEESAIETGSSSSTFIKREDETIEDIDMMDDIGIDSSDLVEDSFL
The target in data set [10] is Vascular endothelial growth factor receptor 2 (Homo sapiens, UniProt P35968). Nature of the data set: Inhibition of human GST-tagged VEGFR2 intracellular domain using biotin-aminohexyl-EEEEYFELVAKKKK-NH2 as substrate after 30 mins by HTRF assay. (In general: In TR-FRET formats the signal depends on donor and acceptor labels being close together.)
Sequence of Vascular endothelial growth factor receptor 2 (P35968 whole entry, the tested form may be a part): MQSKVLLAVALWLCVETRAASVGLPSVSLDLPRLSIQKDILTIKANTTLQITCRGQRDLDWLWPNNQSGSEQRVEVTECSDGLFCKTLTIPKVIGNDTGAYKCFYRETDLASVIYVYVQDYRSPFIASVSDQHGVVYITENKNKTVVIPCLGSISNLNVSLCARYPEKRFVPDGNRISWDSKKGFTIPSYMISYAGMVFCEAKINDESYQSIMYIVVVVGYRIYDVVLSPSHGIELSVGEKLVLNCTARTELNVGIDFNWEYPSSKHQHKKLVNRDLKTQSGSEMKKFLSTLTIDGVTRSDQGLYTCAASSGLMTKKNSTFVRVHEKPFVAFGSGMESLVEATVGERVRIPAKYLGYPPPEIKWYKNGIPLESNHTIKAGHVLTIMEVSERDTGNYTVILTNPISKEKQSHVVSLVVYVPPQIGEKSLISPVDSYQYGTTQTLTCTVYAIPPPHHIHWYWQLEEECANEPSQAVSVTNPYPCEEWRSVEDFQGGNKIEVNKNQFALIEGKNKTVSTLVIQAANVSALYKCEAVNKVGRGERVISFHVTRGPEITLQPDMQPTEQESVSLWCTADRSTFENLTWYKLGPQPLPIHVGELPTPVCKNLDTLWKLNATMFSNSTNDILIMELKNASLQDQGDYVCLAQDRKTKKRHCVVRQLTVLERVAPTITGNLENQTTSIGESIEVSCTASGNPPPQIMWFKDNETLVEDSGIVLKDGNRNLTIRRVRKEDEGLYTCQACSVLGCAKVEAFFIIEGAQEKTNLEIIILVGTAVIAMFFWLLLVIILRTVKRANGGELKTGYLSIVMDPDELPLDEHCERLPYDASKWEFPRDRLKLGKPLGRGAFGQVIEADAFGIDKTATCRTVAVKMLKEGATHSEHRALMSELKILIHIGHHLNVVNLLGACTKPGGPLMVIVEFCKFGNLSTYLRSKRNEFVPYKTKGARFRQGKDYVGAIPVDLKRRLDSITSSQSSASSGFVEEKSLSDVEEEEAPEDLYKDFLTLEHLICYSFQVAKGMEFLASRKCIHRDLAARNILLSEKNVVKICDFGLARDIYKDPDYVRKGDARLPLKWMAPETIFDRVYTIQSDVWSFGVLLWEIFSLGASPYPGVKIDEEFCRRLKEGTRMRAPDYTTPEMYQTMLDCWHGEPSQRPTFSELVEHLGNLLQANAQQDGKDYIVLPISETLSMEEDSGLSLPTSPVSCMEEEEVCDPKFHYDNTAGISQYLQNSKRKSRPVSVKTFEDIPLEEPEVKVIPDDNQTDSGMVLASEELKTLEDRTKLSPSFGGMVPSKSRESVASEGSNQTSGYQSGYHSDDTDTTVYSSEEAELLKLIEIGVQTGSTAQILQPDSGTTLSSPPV
Another data set addresses Angiopoietin-1 receptor (Homo sapiens, UniProt Q02763). The data set is described as follows: Inhibition of Tie2.
The target of data set [11] is Cyclin-dependent kinase 1 (Homo sapiens, UniProt P06493). The data set is described as follows: Inhibition of CDK1.
Sequence of Cyclin-dependent kinase 1 (P06493 whole entry): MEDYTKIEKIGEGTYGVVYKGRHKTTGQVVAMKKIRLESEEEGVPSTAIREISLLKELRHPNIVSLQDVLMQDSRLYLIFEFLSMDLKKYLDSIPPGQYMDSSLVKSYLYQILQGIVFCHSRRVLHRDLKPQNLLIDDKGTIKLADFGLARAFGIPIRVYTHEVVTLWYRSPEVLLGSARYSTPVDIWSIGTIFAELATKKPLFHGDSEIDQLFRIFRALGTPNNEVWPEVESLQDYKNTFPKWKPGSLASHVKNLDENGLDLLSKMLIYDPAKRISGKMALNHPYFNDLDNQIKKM
Data set [12] relates to HepG2. Nature of the data set: Antitumor activity against human HepG2 cells xenografted in BALB/c nude mouse assessed as tumor growth inhibition at 20 mg/kg, po qd at 3 doses for 15 days. Format: functional. The following applies: HepG2, 360 h, read-out: TGI. Summed up:
as §1

Data set [13] relates to HepG2. Nature of the data set: Antitumor activity against human HepG2 cells xenografted in BALB/c nude mouse assessed as tumor growth inhibition at 50 mg/kg, po qd at 3 doses for 15 days. The following applies: HepG2, 360 h, read-out: TGI. Format: functional. Summed up: as §1
The target of data set [14] is Receptor tyrosine-protein kinase erbB-2 (Homo sapiens, UniProt P04626). The data set is described as follows: Inhibition of HER2.
Sequence of Receptor tyrosine-protein kinase erbB-2 (P04626 whole entry): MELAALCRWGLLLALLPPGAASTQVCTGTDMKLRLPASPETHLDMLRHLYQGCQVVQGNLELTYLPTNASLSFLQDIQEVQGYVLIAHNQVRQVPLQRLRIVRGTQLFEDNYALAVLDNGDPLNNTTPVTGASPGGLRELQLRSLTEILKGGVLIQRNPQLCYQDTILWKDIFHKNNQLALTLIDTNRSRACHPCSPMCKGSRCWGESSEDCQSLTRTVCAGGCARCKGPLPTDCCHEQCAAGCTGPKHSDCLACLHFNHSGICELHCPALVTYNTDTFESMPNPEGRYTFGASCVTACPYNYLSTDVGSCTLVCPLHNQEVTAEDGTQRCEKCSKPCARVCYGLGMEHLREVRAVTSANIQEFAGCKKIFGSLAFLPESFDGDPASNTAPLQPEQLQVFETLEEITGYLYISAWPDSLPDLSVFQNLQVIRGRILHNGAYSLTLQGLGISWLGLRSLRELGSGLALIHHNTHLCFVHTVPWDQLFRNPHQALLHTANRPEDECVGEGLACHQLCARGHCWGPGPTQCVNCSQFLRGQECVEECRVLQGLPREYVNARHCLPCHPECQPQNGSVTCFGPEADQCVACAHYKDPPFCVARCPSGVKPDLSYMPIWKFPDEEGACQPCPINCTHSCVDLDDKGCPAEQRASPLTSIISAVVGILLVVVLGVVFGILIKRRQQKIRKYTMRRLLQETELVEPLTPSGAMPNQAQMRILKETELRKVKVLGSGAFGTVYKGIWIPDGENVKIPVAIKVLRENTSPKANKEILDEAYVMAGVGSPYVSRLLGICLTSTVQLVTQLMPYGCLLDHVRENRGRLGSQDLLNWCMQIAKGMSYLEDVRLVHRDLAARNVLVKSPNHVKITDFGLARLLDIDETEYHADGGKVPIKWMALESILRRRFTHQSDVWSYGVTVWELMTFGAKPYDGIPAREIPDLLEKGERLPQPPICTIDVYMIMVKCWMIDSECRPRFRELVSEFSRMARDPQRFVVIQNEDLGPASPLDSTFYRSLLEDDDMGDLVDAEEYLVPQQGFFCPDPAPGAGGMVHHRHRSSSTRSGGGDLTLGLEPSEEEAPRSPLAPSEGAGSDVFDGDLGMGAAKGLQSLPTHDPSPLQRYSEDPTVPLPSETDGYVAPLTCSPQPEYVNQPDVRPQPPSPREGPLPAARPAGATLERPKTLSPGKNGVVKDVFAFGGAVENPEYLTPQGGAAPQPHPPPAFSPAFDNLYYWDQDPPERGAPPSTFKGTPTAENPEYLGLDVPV
For data set [15], the target named is Fibroblast growth factor receptor 1 (Homo sapiens, UniProt P11362). The data set is described as follows: Inhibition of FGFR1.
The test system of data set [16] is Mus musculus. Nature of the data set: Toxicity in nude BALB/c mouse xenografted with human HepG2 cells assessed as clinically observable signs of toxicity at 100 mg/kg, po qd at 3 doses for 15 days. Set-up: dose 100 mg/kg, route oral. Format: organism-based. Particulars: in vivo, 360 h. Summed up:
as §2

Data set [17] in a line: Solubility of the compound in water. The format is physicochemical. Particulars: buffer.

Some results are limits rather than exact numbers.

Sequence of Angiopoietin-1 receptor (Q02763 whole entry): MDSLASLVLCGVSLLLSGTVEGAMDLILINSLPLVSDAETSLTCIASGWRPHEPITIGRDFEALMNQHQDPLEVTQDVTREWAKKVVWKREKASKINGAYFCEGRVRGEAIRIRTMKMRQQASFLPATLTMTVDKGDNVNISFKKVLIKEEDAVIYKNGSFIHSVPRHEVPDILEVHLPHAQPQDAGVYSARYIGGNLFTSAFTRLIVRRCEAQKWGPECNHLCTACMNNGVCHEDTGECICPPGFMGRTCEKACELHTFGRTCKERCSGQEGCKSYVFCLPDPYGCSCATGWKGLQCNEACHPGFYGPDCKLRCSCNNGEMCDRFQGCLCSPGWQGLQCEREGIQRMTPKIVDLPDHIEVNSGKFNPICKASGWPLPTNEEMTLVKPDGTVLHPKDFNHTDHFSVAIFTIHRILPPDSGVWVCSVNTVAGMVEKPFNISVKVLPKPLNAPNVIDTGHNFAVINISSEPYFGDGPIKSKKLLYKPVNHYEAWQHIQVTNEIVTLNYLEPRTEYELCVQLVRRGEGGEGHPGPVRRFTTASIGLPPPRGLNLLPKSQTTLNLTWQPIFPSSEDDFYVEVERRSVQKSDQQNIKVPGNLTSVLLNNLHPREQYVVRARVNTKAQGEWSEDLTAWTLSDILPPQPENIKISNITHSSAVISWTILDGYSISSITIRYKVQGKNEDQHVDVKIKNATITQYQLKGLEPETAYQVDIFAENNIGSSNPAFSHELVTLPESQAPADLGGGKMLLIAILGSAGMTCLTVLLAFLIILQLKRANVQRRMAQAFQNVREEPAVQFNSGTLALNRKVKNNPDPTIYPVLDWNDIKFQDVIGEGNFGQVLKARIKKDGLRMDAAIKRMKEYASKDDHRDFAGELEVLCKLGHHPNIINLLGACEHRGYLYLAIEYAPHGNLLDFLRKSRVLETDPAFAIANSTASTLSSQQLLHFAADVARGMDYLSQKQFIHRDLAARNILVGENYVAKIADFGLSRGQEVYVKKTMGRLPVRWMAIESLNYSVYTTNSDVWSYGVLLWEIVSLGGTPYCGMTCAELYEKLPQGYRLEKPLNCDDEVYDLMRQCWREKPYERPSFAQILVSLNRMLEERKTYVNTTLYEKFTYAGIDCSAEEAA

For orientation: IC50 means the point on the concentration scale where inhibition reaches its midpoint. A lower IC50 goes with greater potency. In the data set with HUVEC, `CN1CCC(COc2ccc3c(Nc4ccc(CC(=O)Nc5cccc(F)c5)cc4)ncnc3c2)CC1` came in with an IC50 of 237 nM.
One may read the pKa as the pH at which an ionisable group is half protonated. A lower pKa goes with a group that gives up its proton readily. `CN1CCCCC1` had a pKa in data set [1] of 8.1.
For `CN1CCC(COc2ccc3c(Nc4ccc(NC(=O)Nc5cccc(F)c5)c(F)c4)ncnc3c2)CC1`, in the data set on HUVEC, the IC50 turned out to be 67 nM.
For `CN1CCC(COc2ccc3c(Nc4ccc(CC(=O)Nc5ccc(F)c(F)c5)cc4)ncnc3c2)CC1`, half-maximal inhibition in the data set with HUVEC (IC50) was put at 308 nM.
In the case of `CN1CCC(COc2ccc3c(Nc4ccc(NC(=O)Nc5ccc(Br)cc5F)cc4)ncnc3c2)CC1`, the IC50 in the data set with HUVEC stood at 233 nM.
The same measure, in the same setting: the result for `CN1CCC(COc2ccc3c(Nc4ccc(NC(=O)NC5CC5)cc4)ncnc3c2)CC1` reads 324 nM.
In turn, `CN1CCC(COc2ccc3c(Nc4ccc(NC(=O)Nc5ccc(Cl)c(C(F)(F)F)c5)cc4)ncnc3c2)CC1` registered an IC50 in the data set on HUVEC of 92 nM.
Molecule `CN1CCC(COc2ccc3c(Nc4ccc(CC(=O)Nc5ccc(Cl)c(C(F)(F)F)c5)cc4)ncnc3c2)CC1` showed an IC50 in the data set on HUVEC of 258 nM.
The same measure, in the same setting: the result for `CCNC(=O)Nc1ccc(Nc2ncnc3cc(OCC4CCN(C)CC4)ccc23)cc1` reads 587 nM.
In general, logP refers to the decadic logarithm of the partition coefficient of the neutral form, usually between octanol and water. `CNC(=O)c1cc(Oc2ccc(NC(=O)Nc3ccc(Cl)c(C(F)(F)F)c3)cc2)ccn1` [SORAFENIB] yielded a logP in data set [2] of 5.
In the data set with HUVEC, `Cc1ccc(NC(=O)Nc2ccc(Nc3ncnc4cc(OCC5CCN(C)CC5)ccc34)cc2)cc1Br` had a 50% inhibitory concentration (IC50) of 196 nM.
On to `CN1CCC(COc2ccc3c(Nc4ccc(NC(=O)Nc5cccc(F)c5)cc4)ncnc3c2)CC1`, for which the IC50 in data set [3] was determined as 9.6 nM; in data set [4], 1920 nM; in data set [6], 8710 nM; in data set [9], 1360 nM; with HUVEC it was 52 nM; in [10] it was 5.5 nM. Besides, the IC50 against Angiopoietin-1 receptor was more than 10000 nM; in data set [11], 10000 nM; in data set [14], more than 10000 nM; in data set [15], more than 10000 nM. Further, in the data set on HepG2 [5], the TGI entry is “Dose-dependent effect”. The Activity entry with Mus musculus [7] and in the data set on Mus musculus [16] was “Non-toxic” throughout. Moreover, the inhibition in vivo at 100 mg/kg with HepG2 [8] stood at 83.6%. Also, the inhibition in vivo at 20 mg/kg in the data set on HepG2 [12] came out at 25.6%. Besides, in the data set on HepG2 [13], the inhibition in vivo at 50 mg/kg stood at 61.4%.
Molecule `CN1CCC(COc2ccc3c(Nc4ccc(NC(=O)Nc5cccc(F)c5)c(Cl)c4)ncnc3c2)CC1` gave an IC50 in the data set with HUVEC of 132 nM.
On to `COc1cc2c(Nc3ccc(Br)cc3F)ncnc2cc1OCC1CCN(C)CC1` [VANDETANIB], for which the IC50 with HUVEC was 187 nM. Also, in data set [17], the solubility result was “soluble”.
In the data set with HUVEC, `COc1cc2c(Nc3ccc(NC(=O)Nc4cccc(F)c4)cc3)ncnc2cc1OCC1CCN(C)CC1` displayed a 50% inhibitory concentration (IC50) of 179 nM. That is a sub-micromolar value.
On to `COc1cc2c(Nc3ccc(NC(=O)Nc4cccc(F)c4)c(F)c3)ncnc2cc1OCC1CCN(C)CC1`, for which the IC50 in the data set with HUVEC came out at 185 nM.
In the data set with HUVEC, `CN1CCC(COc2ccc3c(Nc4ccc(NC(=O)Nc5ccc(F)c(F)c5)cc4)ncnc3c2)CC1` yielded an IC50 of 89 nM.

Source of the values: ChEMBL document CHEMBL1933000, “Design, synthesis and antitumor activity of 4-aminoquinazoline derivatives targeting VEGFR-2 tyrosine kinase” (Bioorg Med Chem Lett, 2012).
